Reference: ChEMBL document CHEMBL3352261, “Discovery of inhibitors of the mitotic kinase TTK based on N-(3-(3-sulfamoylphenyl)-1H-indazol-5-yl)-acetamides and carboxamides” (Bioorg Med Chem, 2014)

Tests used:
[1] = target: Serine/threonine-protein kinase PLK2 (Homo sapiens, UniProt Q9NYY3); experiment: Inhibition of PLK2 (unknown origin) by FRET-based homogenous assay
[2] = target: Serine/threonine-protein kinase PLK3 (Homo sapiens, UniProt Q9H4B4); experiment: Inhibition of PLK3 (unknown origin) by FRET-based homogenous assay
[3] = target: T1, Serine/threonine-protein kinase PLK4 (Homo sapiens, UniProt O00444); experiment: Inhibition of GST-tagged human PLK4 (1-391 residues) phosphorylation by ELISA
T1 sequence (O00444 whole entry): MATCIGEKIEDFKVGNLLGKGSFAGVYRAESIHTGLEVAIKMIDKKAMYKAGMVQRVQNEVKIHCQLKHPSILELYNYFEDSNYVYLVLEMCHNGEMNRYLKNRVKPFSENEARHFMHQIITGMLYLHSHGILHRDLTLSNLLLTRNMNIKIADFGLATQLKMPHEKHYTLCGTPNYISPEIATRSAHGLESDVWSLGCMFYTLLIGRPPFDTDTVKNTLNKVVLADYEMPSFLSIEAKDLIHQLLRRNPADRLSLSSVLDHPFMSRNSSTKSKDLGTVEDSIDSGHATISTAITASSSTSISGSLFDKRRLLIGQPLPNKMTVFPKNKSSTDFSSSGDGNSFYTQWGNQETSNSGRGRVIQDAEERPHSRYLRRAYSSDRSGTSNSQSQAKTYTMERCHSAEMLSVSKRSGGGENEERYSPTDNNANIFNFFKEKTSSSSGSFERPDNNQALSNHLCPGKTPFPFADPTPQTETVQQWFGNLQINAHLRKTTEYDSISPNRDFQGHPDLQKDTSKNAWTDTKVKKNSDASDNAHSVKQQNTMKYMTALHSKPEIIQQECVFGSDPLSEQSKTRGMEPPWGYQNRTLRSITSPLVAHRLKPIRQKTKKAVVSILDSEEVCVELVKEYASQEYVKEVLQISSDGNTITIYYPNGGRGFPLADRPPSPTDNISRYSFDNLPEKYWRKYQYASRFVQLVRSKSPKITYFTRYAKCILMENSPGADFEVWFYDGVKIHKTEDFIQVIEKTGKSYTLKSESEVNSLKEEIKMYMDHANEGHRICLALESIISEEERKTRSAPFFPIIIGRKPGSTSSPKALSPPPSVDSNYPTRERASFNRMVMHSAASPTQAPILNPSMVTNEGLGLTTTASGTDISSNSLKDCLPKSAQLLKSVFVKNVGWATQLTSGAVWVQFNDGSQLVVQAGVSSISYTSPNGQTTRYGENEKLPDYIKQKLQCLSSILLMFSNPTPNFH

[4] = Cmax in SCID mouse at 25 mg/kg, ip; assay type: ADME, organism-based; set-up: dose 25 mg/kg, route intraperitoneal; settings: in vivo
Summary of the method: (§1)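 Mice were dosed at 25 mg/kg by the IP or the PO route. Drug levels were measured in plasma, and Cmax (µg/mL) and AUC (µg h/mL) were derived for each route.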

[5] = AUC in SCID mouse at 25 mg/kg, ip; assay type: ADME, organism-based; set-up: dose 25 mg/kg, route intraperitoneal; settings: plasma; summary of the method: as §1
[6] = Cmax in SCID mouse at 25 mg/kg, po; assay type: ADME, organism-based; set-up: dose 25 mg/kg, route oral; settings: in vivo; summary of the method: as §1
[7] = AUC in SCID mouse at 25 mg/kg, po; assay type: ADME, organism-based; set-up: dose 25 mg/kg, route oral; settings: plasma; summary of the method: as §1
[8] = Antitumor activity against human HCT116 cells xenografted in SCID mouse assessed as tumor growth inhibition at 12.5 mg/kg, ip qd for 18 days; assay type: functional; settings: HCT-116, ip, 432 h, route intraperitoneal, read-out: TGI
Summary of the method: (§2)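 Mice bore HCT116 tumour xenografts. Arms were dosed IP at 12.5 or 25 mg/kg QD, or at 12.5 mg/kg BID. The reference arm received 5-fluorouracil IP at 15 mg/kg daily. Tumour volume was compared with a negative control group to give percent tumour growth inhibition. Body weight was monitored in all arms.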

[9] = Antitumor activity against human HCT116 cells xenografted in SCID mouse assessed as tumor growth inhibition at 25 mg/kg, ip qd for 18 days; assay type: functional; settings: HCT-116, ip, 432 h, route intraperitoneal, read-out: TGI; summary of the method: as §2
[10] = Antitumor activity against human HCT116 cells xenografted in SCID mouse assessed as tumor growth inhibition at 12.5 mg/kg, ip bid for 18 days; assay type: functional; settings: HCT-116, ip, 432 h, route intraperitoneal, read-out: TGI; summary of the method: as §2
[11] = test system: Mus musculus; experiment: Toxicity in SCID mouse assessed as body weight loss at 12.5 mg/kg, ip qd for 18 days; assay type: organism-based; set-up: dose 12.5 mg/kg, route intraperitoneal; settings: in vivo, 432 h; summary of the method: as §2
[12] = test system: Mus musculus; experiment: Toxicity in SCID mouse assessed as body weight loss at 12.5 mg/kg, ip bid for 18 days; assay type: organism-based; set-up: dose 12.5 mg/kg, route intraperitoneal; settings: in vivo, 432 h; summary of the method: as §2
[13] = test system: Mus musculus; experiment: Toxicity in SCID mouse assessed as body weight loss at 15 mg/kg, ip qd for 5 days; assay type: organism-based; set-up: dose 15 mg/kg, route intraperitoneal; settings: in vivo, 120 h; summary of the method: as §2
[14] = test system: Mus musculus; experiment: Toxicity in SCID mouse assessed as mortality at 25 mg/kg, ip bid for 18 days; assay type: organism-based; set-up: dose 25 mg/kg, route intraperitoneal; settings: in vivo, 432 h
[15] = test system: HCT-116; experiment: Antitumor activity against human HCT116 cells xenografted in SCID mouse assessed as tumor growth inhibition administered ip qd for 18 days; assay type: functional, organism-based; summary of the method: as §2

Sequence of Serine/threonine-protein kinase PLK2 (Q9NYY3 whole entry): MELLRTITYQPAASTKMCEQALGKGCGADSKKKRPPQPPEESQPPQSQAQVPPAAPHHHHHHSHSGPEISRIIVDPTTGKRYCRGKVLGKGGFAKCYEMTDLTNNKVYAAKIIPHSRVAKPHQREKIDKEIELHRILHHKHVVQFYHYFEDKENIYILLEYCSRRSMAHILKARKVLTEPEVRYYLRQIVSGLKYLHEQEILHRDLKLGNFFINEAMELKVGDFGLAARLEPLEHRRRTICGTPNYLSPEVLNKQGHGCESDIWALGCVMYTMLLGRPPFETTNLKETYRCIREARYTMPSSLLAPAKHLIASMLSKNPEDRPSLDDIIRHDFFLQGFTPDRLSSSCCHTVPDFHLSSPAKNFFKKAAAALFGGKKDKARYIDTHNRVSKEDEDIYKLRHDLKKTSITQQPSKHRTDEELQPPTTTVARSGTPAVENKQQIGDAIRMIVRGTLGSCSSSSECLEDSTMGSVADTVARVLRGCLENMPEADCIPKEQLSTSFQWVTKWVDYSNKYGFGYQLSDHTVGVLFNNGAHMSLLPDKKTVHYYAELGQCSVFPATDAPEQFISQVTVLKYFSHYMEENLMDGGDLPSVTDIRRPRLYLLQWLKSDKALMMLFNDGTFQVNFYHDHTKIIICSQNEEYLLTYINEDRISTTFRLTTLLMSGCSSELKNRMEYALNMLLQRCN
Sequence of Serine/threonine-protein kinase PLK3 (Q9H4B4 whole entry, the tested form may be a part): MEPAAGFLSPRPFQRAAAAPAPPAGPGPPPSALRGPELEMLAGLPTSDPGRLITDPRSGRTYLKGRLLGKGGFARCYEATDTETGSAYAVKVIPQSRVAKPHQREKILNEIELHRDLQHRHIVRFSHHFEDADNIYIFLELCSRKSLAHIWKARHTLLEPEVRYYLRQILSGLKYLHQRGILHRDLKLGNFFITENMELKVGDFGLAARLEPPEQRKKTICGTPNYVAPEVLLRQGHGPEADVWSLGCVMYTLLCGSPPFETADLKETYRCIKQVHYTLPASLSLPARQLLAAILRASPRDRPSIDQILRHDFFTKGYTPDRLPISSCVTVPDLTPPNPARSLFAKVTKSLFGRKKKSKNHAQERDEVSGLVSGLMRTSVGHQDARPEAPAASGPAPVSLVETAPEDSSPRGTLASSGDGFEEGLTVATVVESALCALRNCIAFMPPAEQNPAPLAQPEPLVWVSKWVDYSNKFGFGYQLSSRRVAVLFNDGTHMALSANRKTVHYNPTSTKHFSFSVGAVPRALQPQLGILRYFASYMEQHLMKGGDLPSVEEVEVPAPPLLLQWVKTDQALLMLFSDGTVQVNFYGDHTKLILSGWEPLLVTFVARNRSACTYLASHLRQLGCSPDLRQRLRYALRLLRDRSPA

| SMILES | IC50 [1] | IC50 [2] | IC50 [3] | Cmax [4] | AUC [5] | Cmax [6] | AUC [7] | inhibition in vivo at 12.5 mg/kg [8] | inhibition in vivo at 25 mg/kg [9] | inhibition in vivo at 12.5 mg/kg [10] | Activity [11] | Activity [12] | Activity [13] | Activity [14] | TGI [15] |
| --- | --- | --- | --- | --- | --- | --- | --- | --- | --- | --- | --- | --- | --- | --- | --- |
| NS(=O)(=O)c1cccc(-c2n[nH]c3ccc(NC(=O)C(c4ccsc4)N4CCCC4)cc23)c1 (racemic) | 10000 nM | > 50000 nM | 89 nM |  |  |  |  |  |  |  |  |  |  |  |  |
| CCc1ccccc1C(C(=O)Nc1ccc2[nH]nc(-c3cccc(S(N)(=O)=O)c3)c2c1)N(C)C (racemic) |  |  | 83 nM | 4800 ng/mL | 3000 ng·h/mL | 130 ng/mL | 140 ng·h/mL | 10% | 66% | 46% | Non-toxic | Non-toxic | Non-toxic | Toxic | Dose-dependent effect |
